One may read the T/C as the ratio of treated to control.

Experimental findings from ChEMBL document CHEMBL1123531, “1,2-bis(arylsulfonyl)hydrazines. 2. The influence of arylsulfonyl and aralkylsulfonyl substituents on antitumor and alkylating activity” (1986) are described below.

Experiment [1] has as its system Mus musculus. Briefly: Compound was evaluated for the antitumor activity as average change in body weight against L1210 leukemia in mice at 150 mg/kg dose. Format: functional. The method in brief:
(§1)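 CDF1 mice carrying ip L1210 ascites (10^5 cells), dosed ip daily for 6 consecutive days starting 24 h after implant, in Tween 80/isotonic saline suspension. Five mice per group. Toxicity taken as mean percent body weight change from start to end of therapy.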

The species entered for experiment [2] is Mus musculus. Briefly: Compound was evaluated for the antineoplastic activity against L1210 leukemia in mice. The experiment is classed as functional. In a few lines:
(§2)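 CDF1 mice, 10^5 L1210 ascites cells implanted ip (from 7-day donor tumors, saline-diluted). Dosed ip once daily for 6 days from 24 h post-implant, 50-150 mg/kg, as Tween 80/saline suspension. Five mice per group, vehicle-treated controls. Read-out: % T/C, mean survival of treated/control ×100.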

Experiment [3] relates to Mus musculus. Briefly: Compound was evaluated for the antitumor activity as average change in body weight against L1210 leukemia in mice at 50 mg/kg dose. Format: functional. The method in brief:
as §1

Experiment [4] deals with Mus musculus. Briefly: (§3) Compound was evaluated for the antitumor activity against L1210 leukemia in mice at 100 mg/kg dose. The experiment is classed as functional. In a few lines:
as §2

In experiment [5] the test system is Mus musculus. Briefly: Compound was evaluated for the antitumor activity as average change in body weight against L1210 leukemia in mice at 100 mg/kg dose. The experiment is classed as functional. The method in brief:
as §1

Experiment [6] is described as follows: Compound was evaluated for relative alkylating activity.
Experiment [7] concerns Mus musculus. Briefly: Compound was evaluated for the antitumor activity against L1210 leukemia in mice at 150 mg/kg dose. Format: functional. In a few lines: (§4)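 L1210 ascites leukemia serially passaged in CDF1 mice; 10^5 cells implanted ip. Compounds homogenized in drops of 20% aqueous Tween 80, brought to volume with isotonic saline, given ip as fine suspensions once daily for 6 consecutive days starting 24 h after implantation. Five mice per group; vehicle controls. Endpoint: % T/C = mean survival treated/control × 100; body-weight change tracked toxicity.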

For experiment [8], the system named is Mus musculus. Briefly: Compound was evaluated for the antitumor activity against L1210 leukemia in mice at 50 mg/kg dose. Format: functional. In a few lines:
as §4

Experiment [9] relates to Mus musculus. The description is as §3. Format: functional. In a few lines:
as §4
This is another data set of the same source.

In experiment [10] the test system is Mus musculus. Briefly: Compound was evaluated for the antitumor activity as average change in body weight against L1210 leukemia in mice 150 mg/kg dose. Format: functional. The method in brief:
as §1

The subject of experiment [11] is Mus musculus. Briefly: Compound was evaluated for the antitumor activity as average change in body weight against L1210 leukemia in mice 100 mg/kg dose. Format: functional. In a few lines:
as §1

Several values for one entry are separate records, joined by “and”; a condition that tells them apart may be missing. Equal values may be shown once.

Consider `COc1ccc(S(=O)(=O)NN(C)S(=O)(=O)c2ccc(C)cc2)cc1`, for which the “Average change in weight” value in experiment [1] is 2.9%; in [3], 7.7%; in [5], 7.8%. Moreover, in experiment [2], the “Max T/C” value turned out to be 162%. Also, the figures for the T/C in experiment [4], in [7] and in experiment [8] were 162%, 143% and 116%, respectively. In experiment [6], this compound returned a Relative activity of 91. Also, the Average survival time in experiment [8] (50 mg/kg) is 15 days and 13.2 days.
Turning to `CN(NC(=O)c1ccccc1)C(=O)c1ccccc1`, the “Max T/C” value in [2] was determined as 97%. In [6], this compound had a Relative activity of 10.
Turning to `Cc1ccc(S(=O)(=O)NN(C)S(=O)(=O)c2ccc(Cl)cc2)cc1`, the “Average change in weight” value in [1] was -4.6%; in experiment [3], 5.1%; in experiment [5], 5.5%. Also, the “Max T/C” value in [2] is 141%. In [6], this compound had a Relative activity of 163. In addition, the Average survival time in experiment [9] worked out at 13 days; in experiment [7] it was 10 days.
For `Cc1ccc(S(=O)(=O)N(C)NS(=O)(=O)c2ccccc2)cc1`, the “Max T/C” value in [2] is listed as 162%. In addition, the “Average change in weight” value is 2% in [3], -1.7% in experiment [10] and 5.4% in experiment [11]. Further, the Relative activity in [6] is given as 112. Besides, the Average survival time in [8] was determined as 15 days. In experiment [8], this compound gave a T/C of 162%.
As to `CN(NS(=O)(=O)c1ccc(Cl)cc1)S(=O)(=O)c1ccc(Cl)cc1`, the Relative activity in experiment [6] was 190.
Consider `COc1ccc(S(=O)(=O)N(C)NS(=O)(=O)c2ccc(C)cc2)cc1`, for which the “Average change in weight” value in experiment [1] worked out at 9.8%; in experiment [3], 12.6%; in [5], 14.8%. The “Max T/C” value in [2] is 113%. Further, the Relative activity in experiment [6] worked out at 85.
In the case of `Cc1ccc(S(=O)(=O)N(C)NS(=O)(=O)c2ccc(Cl)cc2)cc1`, the “Average change in weight” value in [1] turned out to be 6%; in [3], 3.7%; in [5], 10%. In addition, the “Max T/C” value in [2] came out at 188%. The compound further displayed a Relative activity in experiment [6] of 126. Further, the T/C in experiment [7] stood at 121%; in [8], 188%.
Regarding `O=S(=O)(NNS(=O)(=O)c1ccccc1)c1ccccc1`, the Relative activity in experiment [6] was 0.
Still for that read-out and setting: to `Cc1ccc(S(=O)(=O)N(C)NS(=O)(=O)Cc2ccccc2)cc1` belongs 136; to `Cc1ccc(S(=O)(=O)NN(C)S(=O)(=O)c2ccc(C)cc2)cc1`, 100.
